Results on 19 compounds are retold here after paper PMC4706624 (International Journal for Parasitology: Drugs and Drug …, 2015).

For orientation: IC50 means the point on the concentration scale where inhibition reaches its midpoint. One may read the EC50 as the concentration giving half of the maximal effect.

Experiment [1] addresses T1, PvENT1 (Plasmodium vivax, UniProt A5K8B0).
T1 sequence (A5K8B0 1-416): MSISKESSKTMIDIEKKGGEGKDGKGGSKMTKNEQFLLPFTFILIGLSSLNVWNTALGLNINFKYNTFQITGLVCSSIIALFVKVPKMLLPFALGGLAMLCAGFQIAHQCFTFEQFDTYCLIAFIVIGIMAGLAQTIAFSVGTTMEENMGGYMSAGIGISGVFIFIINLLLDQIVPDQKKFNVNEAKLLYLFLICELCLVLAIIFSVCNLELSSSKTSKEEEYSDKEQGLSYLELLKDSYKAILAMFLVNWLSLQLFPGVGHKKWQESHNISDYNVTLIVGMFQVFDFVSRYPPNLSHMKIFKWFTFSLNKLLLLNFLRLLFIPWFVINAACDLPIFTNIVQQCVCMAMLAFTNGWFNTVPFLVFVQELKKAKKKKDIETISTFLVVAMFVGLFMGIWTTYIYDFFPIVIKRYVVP
Briefly: Inhibition of [3H]uridine uptake into PvENT1-expressing yeast. In kind it is cell-based. The note with it: for fold lower IC50 of PvENT1 than PfENT1: PvENT1 vs PfENT1.

Experiment [2] addresses T1, PvENT1. Briefly: Inhibition of [3H]adenosine uptake into PvENT1-expressing yeast. In kind it is cell-based.
In the next experiment the test system is hENT1. Particulars: ref Griffiths et al., 1997, Baldwin et al., 2004, cited from earlier work.
For a further experiment, the system named is PfENT1. Particulars: read-out: PfENT1 IC50; ref Riegelhaupt et al., 2010a; cited from earlier work.
Experiment [3] relates to PvENT1-expressing purine auxotrophic yeast. Put plainly: Growth of PvENT1-expressing purine auxotrophic yeast with a sole purine source. In kind it is cell-based. The note with it: Saccharomyces cerevisiae, read-out: growth EC50. An outline of the steps:
(§1)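 Yeast strain was MATa his3Δ1 leu2Δ0 met15Δ0 ura3Δ0 fui1Δ::KanMX4 ade2Δ::hphNT1 carrying pCM189 (empty or PvENT1). Cells grown to mid-log in SDM-adenine were washed three times in water, diluted to 4 × 10^6 cells/mL, and added 1:1 to adenine or adenosine serially diluted in 2× purine-free SDM.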

In experiment [4] the test system is empty vector (EV) purine auxotrophic yeast. Put plainly: Growth of empty vector. In kind it is cell-based, Saccharomyces cerevisiae. The gist of the method:
as §1

The mark [5] stands for this setting: IC50 for inhibition of [^3H]Uridine by indicated purine, 250 nM [3H]uridine, 15 min, PvENT1-expressing yeast, mean ± SD.
[6] abbreviates: IC50 for inhibition of [^3H]Adenosine by indicated pyrimidine, 50 nM [3H]adenosine, 15 min, PvENT1-expressing yeast, mean ± SD.
Setting [7] is: [^3H]Adenosine uptake inhibition IC50, hENT1 inhibitors and toxic purine analogs, 50 nM [3H]adenosine, concentrations up to 20 mM, mean ± SD, n = 3.
The mark [8] stands for this setting: hENT1 inhibitors and toxic purine analogs, 50 nM [3H]adenosine, concentrations up to 20 mM, mean ± SD, n = 3.
Where [9] appears, read: read-out: [^3H]Adenosine uptake inhibition IC50, hENT1 inhibitors and toxic purine analogs, 50 nM [3H]adenosine, concentrations up to 20 mM, mean ± SD, n = 3.
The mark [10] stands for this setting: IC50 for inhibition of [^3H]substrate uptake by the indicated purine, WT, Table 4, WT PvENT1, radiolabel [3H]adenosine (#).

“And” between values parts separate entries of the source, which are not always exact repeats. Equal entries are not always repeated. “Also recorded” adds a separate entry of the source.

As to `Nc1nc2nc[nH]c2c(=O)[nH]1` [Guanine], the half-inhibitory concentration (IC50) against PvENT1 [1] (setting [5]) was 6340 ± 2950 µM.
In turn, `Cc1cn([C@H]2C[C@H](O)[C@@H](CO)O2)c(=O)[nH]c1=O` [Thymidine] had an IC50 on PvENT1 [2] (setting [6]) of 183 ± 53 µM.
As to `OCCN(CCO)c1nc(N2CCCCC2)c2nc(N(CCO)CCO)nc(N3CCCCC3)c2n1` [Dipyridamole, dipyridamole], the “PvENT1 IC50 relative to hENT1” value at PvENT1 [2] (PvENT1 vs human ENT1) turned out to be 1000 fold. Besides, the concentration for half-maximal inhibition (IC50) against PvENT1 [2] (setting [7]) was ~40 µM and 40 µM. Further, in the experiment with hENT1, the “concentration range inhibiting hENT1” value was 5 to 20 nM.
As to `Nc1ncnc2c1ccn2[C@@H]1O[C@H](CO)[C@@H](O)[C@H]1O` [Tubercidin, tubercidin (7-deaza-adenosine)], the “[^3H]Adenosine uptake inhibition IC50” value on PvENT1 [2] (setting [8]) is on record as “failed to inhibit”. The IC50 at PvENT1 [2] (setting [9]) was > 20000 µM.
Consider `Sc1ncnc2nc[nH]c12` [6-mercaptopurine], for which the IC50 at PvENT1 [2] (setting [7]) was 160 µM and 158 µM.
With `Nc1nc2c(ncn2[C@@H]2O[C@H](CO)[C@@H](O)[C@H]2O)c(=O)[nH]1` [Guanosine], half-maximal inhibition on PvENT1 [1] (setting [5]) (IC50) required 14.9 ± 1.4 µM.
`Cc1c[nH]c(=O)[nH]c1=O` [Thymine]: the IC50 against PvENT1 [2] (setting [6]) came to 564 ± 145 µM.
On to `O=c1[nH]cnc2nc[nH]c12` [Hypoxanthine], for which the 50% inhibitory concentration (IC50) on PvENT1 [2] (setting [10]) was 141 ± 24 µM; against PvENT1 [1] (setting [5]) it was 99 ± 30 µM; in the experiment on PfENT1, ~480 µM. The “fold lower IC50 of PvENT1 than PfENT1” value on PvENT1 [1] was 4–5 fold.
Turning to `O=[N+]([O-])c1ccc(CSc2ncnc3c2ncn3C2OC(CO)C(O)C2O)cc1` (stereo not drawn) [NBMPR, 4-nitrobenzylthioinosine], the “[^3H]Adenosine uptake inhibition IC50” value on PvENT1 [2] (setting [8]) is “did not inhibit; also recorded: not sensitive”; on PvENT1 [2] (hENT1 inhibitors and toxic purine analogs, 50 nM [3H]adenosine, concentrations up to 20 mM, mean ± SD, n = 3, listed as 4-nitrobenzylthioinosine (NBMPR)), “no effect”. Also, on PvENT1 [2] (setting [9]), the IC50 is > 20000 µM. Further, the “concentrations inhibiting hENT1” value with hENT1 (in words) is reported as “sub-nanomolar”.
In the case of `Nc1ncnc2c1ncn2[C@@H]1O[C@H](CO)[C@@H](O)[C@H]1O` [Adenosine], in experiment [3], the EC50 was 394 ± 85 µM. In experiment [4] (EV yeast, liquid media, sole purine source), the “growth EC50” value is given as “failed to grow”. Besides, the IC50 at PvENT1 [1] (setting [5]) is 142 ± 34 µM; at PvENT1 [1] (IC50 for inhibition of [^3H]substrate uptake by the indicated purine, WT, Table 4, WT PvENT1, radiolabel [3H]uridine), 167 ± 52 µM; in the experiment with PfENT1 it was ~650 µM. For the same compound, on PvENT1 [1], the “fold lower IC50 of PvENT1 than PfENT1” value is given as 4–5 fold.
As for `Nc1cc[nH]c(=O)n1` [Cytosine], on PvENT1 [2] (setting [6]), the IC50 stood at 6140 ± 1030 µM. For the same compound, the “effect on radiolabel uptake into PvENT1-expressing yeast (in words)” value on PvENT1 [2] ([3H]adenosine uptake for pyrimidines) is listed as “slight inhibition”.
For `O=c1[nH]c(=O)n([C@@H]2O[C@H](CO)[C@@H](O)[C@H]2O)cc1F` [5-Fluorouridine (5-FUrd), 5-Fluorouridine], the concentration for half-maximal inhibition (IC50) amounted to 1770 ± 302 µM against PvENT1 [2] (setting [6]) and 1700 µM against PvENT1 [2] (IC50 for inhibition of [^3H]adenosine uptake, 50 nM [3H]adenosine).
As for `OC[C@H]1O[C@@H](n2cnc3c(O)ncnc32)[C@H](O)[C@@H]1O` [Inosine], the half-maximal inhibitory concentration (IC50) against PvENT1 [2] (setting [10]) was determined as 5 ± 4 µM; at PvENT1 [1] (setting [5]), 3.8 ± 1.4 µM.
Consider `Nc1nc2c(ncn2[C@H]2C[C@H](O)[C@@H](CO)O2)c(=O)[nH]1` [2-deoxyguanosine], for which the IC50 at PvENT1 [1] (read-out: IC50 for inhibition of [^3H]Uridine by indicated purine, 250 nM [3H]uridine, 15 min, PvENT1-expressing yeast, mean ± SD) stood at 20.5 ± 4.8 µM.
In the case of `O=c1ccn([C@@H]2O[C@H](CO)[C@@H](O)[C@H]2O)c(=O)[nH]1` [Uridine], it took 1730 ± 809 µM to reach half-maximal inhibition on PvENT1 [2] (setting [6]) (IC50).
On the same count and under the same terms, under `O=c1cc[nH]c(=O)[nH]1` [Uracil] stands 3390 ± 1170 µM.
`Nc1ncnc2[nH]cnc12` [Adenine]: the half-maximal effective concentration (EC50) in experiment [3] amounted to 27 ± 2 µM; in experiment [4] (Saccharomyces cerevisiae, read-out: growth EC50), 39 ± 2 µM. The compound further returned a half-maximal inhibitory concentration (IC50) at PvENT1 [1] (setting [5]) of 1430 ± 736 µM. The “IC50 of nucleobase relative to the corresponding nucleoside” value against PvENT1 [1] (PvENT1-expressing yeast) is given as “one order of magnitude higher”.
Compound `O=c1[nH]c(=O)c2ncn([C@@H]3O[C@H](CO)[C@@H](O)[C@H]3O)c2[nH]1` [Xanthosine] returned an IC50 on PvENT1 [1] (setting [5]) of 4310 ± 2870 µM.
Regarding `O=c1[nH]c(=O)c2[nH]cnc2[nH]1` [Xanthine], inhibition on PvENT1 [1] (setting [5]) was half-maximal at 2550 ± 189 µM (IC50).
